697 NFkB inh: inhibitors of PMA/ionomycin-induced NF-kB reporter, 697 cells, primary screen, B-cell NF-kB inhibitor project, cell-based, luminescence, uHTS; AID 435022, 2010; 697 B-cell NF-kB luciferase reporter, 16 h; 330,000 compounds, 0.33% hits; inhibition, % at 4 µM; in the data active means inhibition above about 35%
Jurkat NFkB inh: inhibitors of induced NF-kB luciferase reporter, primary screen, TCR NF-kB activation inhibitor project, cell-based, luminescence, uHTS; Jurkat, PMA/ionomycin-induced NF-kB luciferase reporter; inhibition, % at 4 µM; 330,000 compounds, 0.53% hits; AID 435003, 2010; in the data active means inhibition above about 50%
Gli-Sufu antag: Gli-Sufu pathway antagonists, primary screen, luciferase luminescence, Sufu-KO-LIGHT cells, uHTS. Sufu-KO-LIGHT fibroblasts, Gli luciferase reporter luminescence. inhibition, % at 5 µM. 340,000 compounds, 0.74% hits. AID 588413, 2011;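 active means inhibition above about 55%, limit read from the data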;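 further: 0% = DMSO-treated cells and 100% = wells with medium but no cells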
NR2E3 ag-1: inhibitors of NR2E3-RetCOR corepressor binding, primary screen, NR2E3 agonist project, biochemical, TR-FRET, GST-NR2E3, biotin-RetCOR; Photoreceptor-specific nuclear receptor (Homo sapiens), Q9Y5X4; 1536-well; inhibition of corepressor binding, % at 4.78 µM; 320,000 compounds, 0.12% hits;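 active means percent inhibition above the cutoff of mean plus 3 SD of all tested compounds, set per screening campaign, cut at about 20% in these data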;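 further: 0% = DMSO wells and 100% = biotin wells as full block of FRET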
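Material: NR2E3–RetCOR corepressor complex | Quantity: 1.35 nM GST-tagged NR2E3 final | Schedule: 5 h at 4 °C | Replication: Singlicate compound wells | Reagent: RetCOR corepressor, biotinylated, 7 nM | Controls: Biotin wells as high control, 0.6% DMSO wells as low control | Signal: TR-FRET, Eu(K)-anti-GST donor, streptavidin-D2 acceptor, ex 340, em 617/671 nm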
NR2E3 ag-2: NR2E3 agonists in two-hybrid cells, primary screen, cell-based, luminescence, CHO-S, Gal4-NCOR/VP16-NR2E3. Photoreceptor-specific nuclear receptor (Homo sapiens), Q9Y5X4. AID 602229, 2012. 360,000 compounds, 0.35% hits. inhibition of corepressor binding, % at 3.98 µM. luciferase;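 active means inhibition above the mean of all tested compounds plus 3 SD, cut at about 70% in these data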;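 further: 0% = DMSO with NR2E3 transfected cells and 100% = cells lacking NR2E3 construct; higher means lower luciferase signal from less NR2E3 corepressor binding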
GalR3 antagonist: GalR3 antagonists in HEK293 cells, primary screen, cell-based, fluorescence readout; HEK293 GalR3-CNG cAMP membrane potential fluorescence; galR3 body fused to GalR1 C-terminus; inhibition, % at 3 µM; 360,000 compounds, 0.44% hits;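 active means inhibition above the screen-wide average plus 3 SD, cut at about 13% in these data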;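 further: forskolin and galanin both at EC90 stimulate the cells; cAMP rise reported by CNG channel membrane potential dye signal; 0% = forskolin plus galanin with DMSO and 100% = forskolin alone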
Target sequence (O60755 1-299 limits assumed): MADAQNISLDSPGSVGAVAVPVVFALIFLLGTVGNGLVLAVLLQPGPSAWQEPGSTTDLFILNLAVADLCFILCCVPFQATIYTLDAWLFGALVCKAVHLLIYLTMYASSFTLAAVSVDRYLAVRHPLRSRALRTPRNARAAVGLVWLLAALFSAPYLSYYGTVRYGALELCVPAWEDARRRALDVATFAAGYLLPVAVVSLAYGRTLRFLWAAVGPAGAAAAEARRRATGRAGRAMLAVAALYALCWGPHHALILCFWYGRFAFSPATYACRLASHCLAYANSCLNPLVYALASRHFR
Jurkat NFkB conf: PMA/ionomycin-induced NF-kB reporter inhibitors, Jurkat retest, confirmation, T-cell NF-kB inhibitor project, cell-based, luminescence, single concentration; Jurkat NF-kB luciferase, 16 h; inhibition, % at 4 µM; shares compounds with Jurkat NFkB inh; 2,700 compounds, 27% hits; AID 435020, 2010;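 active means inhibition reaching about 45% at 4 µM in either replicate, limit read from the data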;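 further: plate controls were PMA/ionomycin stimulated DMSO wells for no effect and unstimulated DMSO wells for full effect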
* = called active by the depositor; . = no result given. Rows were chosen to be rich in hits. Some 1.8% of all compounds tested hit in one or more screens of this group.

SMILES	697 NFkB inh	Jurkat NFkB inh	Gli-Sufu antag	NR2E3 ag-1	NR2E3 ag-2	GalR3 antagonist	Jurkat NFkB conf
COc1ccc(N2CCN(c3oc(-c4ccccc4OC)nc3C#N)CC2)cc1	12.4	5.5	2.5	1.4	-12.5	.	.
CN(Cc1ccccc1)S(=O)(=O)c1ccc(NC(=S)NC(=O)C2CCCC2)cc1	-47.7	62.5*	-5.1	-0.3	-55.1	-8.5	15.7
CC1=C/C(=N\OS(=O)(=O)c2ccccc2)C(C)=CC1=O	-13.2	50.6*	2.7	-1.4	34.2	.	27.6
Brc1ccc(-c2nc3ccccc3s2)s1	-169.5	-163.9	-118.1	2.6	-113.7	-3.9	-101.5
COC(=O)c1sc(N)c(C(=O)OC)c1COC(=O)c1c(C)noc1C	-11.3	67.6*	-12.6	3.1	-73.9	-5.6	21.1
CCc1nc(SCC(=O)Nc2nnc(CC)s2)c2c(=O)n(C)c(=O)n(C)c2n1	-16.2	0.3	41.6	0.7	3.8	-0.8	.
CCN(CC)c1ccc(/C=N/NC(=O)c2nnn(-c3nonc3N)c2C(C)C)c(O)c1	-6.3	63.0*	91.5*	6.1	-15.8	-2.3	50.4*
Cc1ccc2nc(NC(=S)NC(=O)c3cccs3)sc2c1	-191.3	-41.8	16.0	3.2	-36.0	-0.1	.
Cc1ccc(NC(=O)Nc2ccnc(-c3cccnc3)n2)cc1	-13.7	62.4*	-21.6	2.5	-7.6	-3.0	46.8*
Clc1ccc(N2CCN(c3cnc4ccccc4n3)CC2)cc1	-28.6	-20.7	-10.2	0.0	-37.6	-2.1	.
COc1cccc(CCNC(=O)c2cc(COc3ccc(C)c(C)c3)on2)c1OC	.	.	.	.	-174.9	-7.0	.
CCOCCCNC(=O)CN1N=C(c2ccc(C)cc2)CCC1=O	-17.7	-17.5	-7.9	6.3	9.7	-10.2	.
Cc1ccc(-c2cnc(C3CC3)o2)cc1S(=O)(=O)Nc1ccccc1	-40.3	26.3	-5.5	-0.7	-1.6	.	.
COc1cccc(COC(=O)C(Cc2ccccc2)NC(=O)c2ccco2)c1 (configuration not stated)	.	.	.	.	8.5	-4.6	.
COc1cc(-n2c(C)cc(O)cc2=O)ccc1Cl	.	.	.	.	.	-6.3	.
COC(=O)[C@]12C[C@H](CC(=O)NCc3ccccc3)C(=O)N(Cc3ccc4c(c3)OCO4)C1=C[C@H](COCc1ccccc1)O[C@@H]2C	.	.	.	.	.	-5.9	.
O=C(Cn1cc([N+](=O)[O-])cn1)N1CCN(Cc2ccc3c(c2)OCO3)CC1	1.4	8.6	-14.2	2.7	-2.5	-8.2	.
O=C(COC(=O)COc1ccc(Cl)cc1Br)NC1CC1	-3.1	4.1	20.5	.	1.4	0.7	.
COC(=O)C1=CO[C@@H](OC2OC(CO)C(O)C(O)C2O)[C@@H]2[C@@H](C)[C@@H](O)C[C@H]12 (some centres not stated)	3.2	-4.4	-9.0	0.5	-17.7	-2.2	.
O=[N+]([O-])c1ccc(Sc2ccc(Cl)c(Cl)c2)nc1	4.8	79.2*	-3.5	-2.2	-6.8	-3.0	38.9
Cc1ccnc(NC(=O)c2sc3cc(Cl)ccc3c2Cl)c1	-146.0	-165.4	-68.8	-0.1	-14.2	-0.8	-56.1
OCCCNc1cc(-c2ccccc2)nc2cc(-c3ccc(F)cc3)nn12	-39.0	-17.2	0.1	3.6	-15.7	-11.8	.
O=C1C=C(c2ccc3ncccc3c2)C[C@@H](c2ccc3c(c2)OCO3)C1	-58.4	69.6*	8.7	6.0	-2.0	-0.3	49.7*
COc1ccccc1NC(=O)Cn1nnc(C(=O)NCc2cccs2)c1N	-12.9	52.8*	3.0	-1.6	-11.6	4.2	62.6*
COc1cc(OC)c(/C=C2\C(=O)Nc3ccccc32)c(OC)c1	-10.4	55.9*	-8.2	-3.4	.	2.8	53.7*
Cc1cs/c(=N/C(=S)Nc2ccccc2)n1C	-127.7	-129.6	-87.2	6.8	-162.0	6.7	.
COc1cc2c(cc1OC)[C@](C)(c1ccccc1)C[C@@H]2NCC=C(C)C	.	.	.	.	.	-13.1	.

High-throughput results as filed in PubChem.
